Active and inactive are the calls of the source. The rule behind the calls is not given here.
These compounds were tested against Transient receptor potential cation channel subfamily V member 1 (Homo sapiens) (UniProt Q8NER1) (assay: Agonist activity at human TRPV1 expressed in HEK293 cells assessed as increase in intracellular calcium level at 33 uM measured for 2.5 mins by Fluo-8-AM dye based fluorescence assay).
Assay type: cell-based

Chain of Transient receptor potential cation channel subfamily V member 1 (Homo sapiens) (Q8NER1 whole entry): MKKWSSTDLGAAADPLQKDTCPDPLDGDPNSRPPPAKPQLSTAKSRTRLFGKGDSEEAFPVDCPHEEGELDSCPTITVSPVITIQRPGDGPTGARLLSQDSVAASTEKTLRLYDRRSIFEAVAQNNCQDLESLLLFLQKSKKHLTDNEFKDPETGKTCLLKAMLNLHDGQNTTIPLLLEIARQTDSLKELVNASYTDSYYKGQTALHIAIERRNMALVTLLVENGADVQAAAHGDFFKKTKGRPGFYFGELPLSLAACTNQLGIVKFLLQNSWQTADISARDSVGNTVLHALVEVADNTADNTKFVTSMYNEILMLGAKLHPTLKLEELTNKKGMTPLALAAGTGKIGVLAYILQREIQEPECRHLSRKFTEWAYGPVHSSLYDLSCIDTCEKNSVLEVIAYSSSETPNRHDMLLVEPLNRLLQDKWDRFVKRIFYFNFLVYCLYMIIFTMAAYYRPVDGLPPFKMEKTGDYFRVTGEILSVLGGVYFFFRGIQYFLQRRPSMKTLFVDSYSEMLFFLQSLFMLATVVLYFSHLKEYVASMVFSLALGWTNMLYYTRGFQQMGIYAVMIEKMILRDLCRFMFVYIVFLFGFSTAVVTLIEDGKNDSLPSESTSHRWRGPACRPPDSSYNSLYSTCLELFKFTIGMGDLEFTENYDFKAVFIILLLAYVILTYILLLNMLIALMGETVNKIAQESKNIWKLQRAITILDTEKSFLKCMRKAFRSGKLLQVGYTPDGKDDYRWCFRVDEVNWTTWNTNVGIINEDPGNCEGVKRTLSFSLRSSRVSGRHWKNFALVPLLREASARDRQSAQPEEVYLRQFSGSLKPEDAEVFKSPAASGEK

| Activity | Compound |
| --- | --- |
| inactive | Cc1nn2c(O)cc(C3CCN(C(=O)OCc4ccccc4)CC3)nc2c1-c1ccc(Cl)cc1 |
| inactive | CCOC(=O)N1CCC(c2cc(O)n3nc(C)c(-c4ccc(C(F)(F)F)cc4)c3n2)CC1 |
| inactive | Cc1nn2c(O)cc(C3CCN(C(=O)OCc4ccccc4)CC3)nc2c1-c1ccc(F)cc1 |

| Compound | Activity |
| --- | --- |
| CCOC(=O)N1CCC(c2cc(O)n3nc(C)c(-c4ccc(F)cc4)c3n2)CC1 | inactive |

What follows are compounds tested against T1, Short transient receptor potential channel 4 (Mus musculus) (UniProt Q9QUQ5) (assay: Inhibition of mouse TRPC4beta expressed in HEK293 cells co-expressing MOR assessed as decrease in DAMGO-evoked membrane depolarization at 22 uM preincubated for 2 mins followed by DAMGO addition measured for 2.5 mins by FLIPR membrane potential dye-based fluorescence assay relative to control).
T1 sequence (whole entry): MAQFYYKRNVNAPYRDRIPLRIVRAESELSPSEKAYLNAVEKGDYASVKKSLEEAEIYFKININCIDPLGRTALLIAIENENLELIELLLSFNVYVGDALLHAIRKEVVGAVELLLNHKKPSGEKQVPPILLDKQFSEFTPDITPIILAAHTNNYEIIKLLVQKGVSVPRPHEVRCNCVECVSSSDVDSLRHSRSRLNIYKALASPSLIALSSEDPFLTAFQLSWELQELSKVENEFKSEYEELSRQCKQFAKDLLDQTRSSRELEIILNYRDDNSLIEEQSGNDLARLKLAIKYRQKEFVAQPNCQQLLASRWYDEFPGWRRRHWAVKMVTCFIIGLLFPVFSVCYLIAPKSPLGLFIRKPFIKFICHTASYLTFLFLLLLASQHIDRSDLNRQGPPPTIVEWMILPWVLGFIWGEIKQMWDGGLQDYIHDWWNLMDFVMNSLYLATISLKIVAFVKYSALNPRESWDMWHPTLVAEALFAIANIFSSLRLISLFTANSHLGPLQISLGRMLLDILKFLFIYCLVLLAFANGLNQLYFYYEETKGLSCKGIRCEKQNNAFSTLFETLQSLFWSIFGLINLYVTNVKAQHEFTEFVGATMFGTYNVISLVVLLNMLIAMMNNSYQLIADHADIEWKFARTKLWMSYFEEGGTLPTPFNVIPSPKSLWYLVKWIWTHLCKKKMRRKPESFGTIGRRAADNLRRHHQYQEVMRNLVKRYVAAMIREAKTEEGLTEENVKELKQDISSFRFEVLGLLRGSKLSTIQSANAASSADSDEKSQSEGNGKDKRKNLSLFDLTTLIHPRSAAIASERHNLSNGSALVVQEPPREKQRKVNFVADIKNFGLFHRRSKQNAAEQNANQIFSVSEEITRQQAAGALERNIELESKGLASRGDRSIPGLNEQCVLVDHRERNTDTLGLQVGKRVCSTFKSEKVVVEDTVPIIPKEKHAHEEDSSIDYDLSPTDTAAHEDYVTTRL
Assay type: cell-based
Procedure, shortened: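 Same TRP panel as for the stimulation tests, with FMP dye for TRPC4 and M5 and Fluo8-AM for TRPA1, V1 and M8. Compound applied for 2 min before the channel agonist (TRPC4: 1 μM DAMGO). Inhibition of the agonist response measured on a FlexStation at 32 °C.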

| inhibition [%] | Compound |
| --- | --- |
| 33 | CCOC(=O)N1CCC(c2cc(O)n3nc(C)c(-c4ccc(C(F)(F)F)cc4)c3n2)CC1 |
| 13 | Cc1nn2c(O)cc(C3CCN(C(=O)OCc4ccccc4)CC3)nc2c1-c1ccc(F)cc1 |

These compounds were tested against Transient receptor potential cation channel subfamily A member 1 (Homo sapiens) (UniProt O75762) (assay: Agonist activity at human TRPA1 expressed in HEK293 cells assessed as increase in intracellular calcium level at 33 uM measured for 2.5 mins by Fluo-8-AM dye based fluorescence assay).
Chain of Transient receptor potential cation channel subfamily A member 1 (Homo sapiens) (O75762 whole entry): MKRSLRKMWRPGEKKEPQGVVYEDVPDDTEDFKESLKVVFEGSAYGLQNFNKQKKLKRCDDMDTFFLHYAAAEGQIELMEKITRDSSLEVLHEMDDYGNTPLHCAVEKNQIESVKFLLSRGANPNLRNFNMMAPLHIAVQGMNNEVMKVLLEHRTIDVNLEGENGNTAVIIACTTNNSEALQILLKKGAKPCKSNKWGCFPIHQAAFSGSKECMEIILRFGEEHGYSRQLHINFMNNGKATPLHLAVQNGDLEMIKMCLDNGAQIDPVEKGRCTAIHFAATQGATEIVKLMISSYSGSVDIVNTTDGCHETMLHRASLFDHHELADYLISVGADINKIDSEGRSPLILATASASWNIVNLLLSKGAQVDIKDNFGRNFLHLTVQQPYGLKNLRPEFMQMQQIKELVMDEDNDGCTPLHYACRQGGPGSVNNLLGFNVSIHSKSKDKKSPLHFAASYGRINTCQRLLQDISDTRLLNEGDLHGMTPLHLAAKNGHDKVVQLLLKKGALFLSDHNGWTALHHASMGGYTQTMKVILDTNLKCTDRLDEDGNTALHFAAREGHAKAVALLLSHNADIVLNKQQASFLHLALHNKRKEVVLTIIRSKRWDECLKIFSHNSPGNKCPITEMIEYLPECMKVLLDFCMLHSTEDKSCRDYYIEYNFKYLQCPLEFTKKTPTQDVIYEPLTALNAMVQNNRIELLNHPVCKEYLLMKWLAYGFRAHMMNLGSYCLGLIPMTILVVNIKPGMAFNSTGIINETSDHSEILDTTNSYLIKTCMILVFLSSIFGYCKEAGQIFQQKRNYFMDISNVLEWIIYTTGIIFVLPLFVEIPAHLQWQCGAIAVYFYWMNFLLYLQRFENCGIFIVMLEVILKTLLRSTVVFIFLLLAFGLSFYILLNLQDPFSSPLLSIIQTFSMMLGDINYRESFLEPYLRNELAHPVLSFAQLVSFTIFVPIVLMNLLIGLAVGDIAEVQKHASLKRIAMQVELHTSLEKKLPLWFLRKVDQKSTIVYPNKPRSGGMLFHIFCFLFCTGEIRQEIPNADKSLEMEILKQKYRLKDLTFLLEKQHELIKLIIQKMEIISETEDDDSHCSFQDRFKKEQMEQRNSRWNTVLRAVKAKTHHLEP
Assay type: cell-based

| Activity | Compound |
| --- | --- |
| inactive | Cc1nn2c(O)cc(C3CCN(C(=O)OCc4ccccc4)CC3)nc2c1-c1ccc(Cl)cc1 |
| inactive | CCOC(=O)N1CCC(c2cc(O)n3nc(C)c(-c4ccc(C(F)(F)F)cc4)c3n2)CC1 |
| inactive | Cc1nn2c(O)cc(C3CCN(C(=O)OCc4ccccc4)CC3)nc2c1-c1ccc(F)cc1 |

| Compound | Activity |
| --- | --- |
| CCOC(=O)N1CCC(c2cc(O)n3nc(C)c(-c4ccc(F)cc4)c3n2)CC1 | inactive |

These compounds were tested against T2, Short transient receptor potential channel 6 (Mus musculus) (UniProt Q61143) (assay: Antagonist activity at mouse TRPC6 expressed in HEK293 cells co-expressing Gq11-PLCbeta fused M5 receptor assessed as channel desensitization at 20 to 100 uM at +80 mV in presence of 0.1 mM Ca2+ by whole cell patch-clamp method).
T2 sequence (whole entry): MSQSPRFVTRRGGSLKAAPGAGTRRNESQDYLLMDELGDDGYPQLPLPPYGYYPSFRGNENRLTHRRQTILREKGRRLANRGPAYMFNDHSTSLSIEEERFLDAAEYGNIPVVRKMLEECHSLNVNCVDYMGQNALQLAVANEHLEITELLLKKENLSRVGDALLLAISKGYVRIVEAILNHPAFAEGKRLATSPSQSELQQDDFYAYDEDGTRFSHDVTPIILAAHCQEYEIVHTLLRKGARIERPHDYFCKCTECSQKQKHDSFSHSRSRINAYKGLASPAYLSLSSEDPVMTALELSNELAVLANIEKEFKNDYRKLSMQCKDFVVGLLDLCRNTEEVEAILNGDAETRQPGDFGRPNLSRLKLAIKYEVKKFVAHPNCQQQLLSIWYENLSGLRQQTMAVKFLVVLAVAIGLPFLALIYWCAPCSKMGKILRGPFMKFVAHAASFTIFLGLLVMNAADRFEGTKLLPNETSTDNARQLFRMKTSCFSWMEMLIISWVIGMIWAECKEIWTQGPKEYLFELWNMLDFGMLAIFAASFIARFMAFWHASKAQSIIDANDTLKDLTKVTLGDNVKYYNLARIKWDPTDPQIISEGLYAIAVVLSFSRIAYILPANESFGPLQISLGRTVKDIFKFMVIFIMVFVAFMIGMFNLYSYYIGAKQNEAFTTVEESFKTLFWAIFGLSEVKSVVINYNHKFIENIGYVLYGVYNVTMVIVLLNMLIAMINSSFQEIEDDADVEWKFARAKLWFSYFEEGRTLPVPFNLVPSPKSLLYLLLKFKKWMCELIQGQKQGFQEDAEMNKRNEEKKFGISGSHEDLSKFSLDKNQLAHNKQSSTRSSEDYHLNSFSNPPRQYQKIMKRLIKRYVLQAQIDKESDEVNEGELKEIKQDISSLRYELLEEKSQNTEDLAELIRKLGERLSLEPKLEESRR
Assay type: cell-based
Procedure, shortened: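 Whole-cell clamp of TRPC6/M5 or TRPC7 HEK293 cells with 0.1 mM Ca2+ bath and 400 nM free Ca2+ pipette. Ramps +100 to −100 mV every 1 s. Increasing concentrations given consecutively by perfusion (TRPC6 highest 20–100 μM; TRPC7 up to 30 μM). Currents at positive and negative potentials followed for desensitization.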

| Compound | Activity |
| --- | --- |
| Cc1nn2c(O)cc(C3CCN(C(=O)OCc4ccccc4)CC3)nc2c1-c1ccc(Cl)cc1 | inactive |
| CCOC(=O)N1CCC(c2cc(O)n3nc(C)c(-c4ccc(C(F)(F)F)cc4)c3n2)CC1 | inactive |
| CCOC(=O)N1CCC(c2cc(O)n3nc(C)c(-c4ccc(F)cc4)c3n2)CC1 | inactive |
| Cc1nn2c(O)cc(C3CCN(C(=O)OCc4ccccc4)CC3)nc2c1-c1ccc(F)cc1 | inactive |
